ChEMBL document CHEMBL4308887, “Synthesis and biological evaluation of clovamide analogues with catechol functionality as potent Parkinson's disease agents in vitro and in vivo” (Bioorg Med Chem Lett, 2019)
Calls of active or inactive are those of the source. The calls are words filed in the database; no cut-off is given here.

Assays:
[1] = tested on: SH-SY5Y; test: Induction of apoptosis in non-stimulated human SH-SY5Y cells assessed as necrotic cells at 10 uM measured after 6 hrs by Annexin V-FITC/propidium iodide staining based flow cytometry (reference value: 0.6%); type: cell-based
[2] = tested on: Mus musculus; test: Anti-parkinson's activity in MPTP-induced C57Bl/6 mouse model of Parkinson's disease assessed as increase in tyrosine hydroxylase expression in substantia nigra at 10 to 20 mg/kg, ig pretreated for 10 days followed by MPTP challenge measured 10 days post MPTP addition by Western blot analysis; type: functional, organism-based
Outline: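 Tissue taken 10 days after MPTP injection from mice dosed orally with 1 (10 or 20 mg/kg). TH in SNpc and striatum by western blot, and by DAB immunostaining. Three of the mice per group analysed. Mean ± S.D., n = 6 mice/group.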

[3] = Oral bioavailability in Sprague-Dawley rat at 25 mg/kg by LC-MS/MS analysis; type: ADME, organism-based; details: in vivo
Outline: (§1)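 Male Sprague–Dawley rats (n = 3) dosed i.v. 5 mg/kg (5% DMSO, 2% F68, 93% saline) or p.o. 25 mg/kg (0.5% methylcellulose, 1% Tween 80). Orbital blood at 0.083–24 h (12 points). Plasma concentration–time profiles gave Cl, Vdss, AUC, T1/2, Tmax, Cmax, MRT and absolute F.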

[4] = Activation of PI3K/Akt/mTOR signaling in human SH-SY5Y cells assessed as up regulation of H2O2-induced HO-1 expression at 10 uM preincubated for 6 hrs followed by H2O2 addition and after 24 hrs in presence of MEK1/2 inhibitor U0126 by Western blot analysis; type: cell-based
Outline: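 SH-SY5Y cells preincubated 1 h with one inhibitor: SB203580 10 μM, LY294002 5 μM, U0126 10 μM, SP600125 5 μM or rapamycin 100 nM. Then 1 (10 μM) for 6 h, then 600 μM H₂O₂. HO-1 measured by western blot and densitometry. Mean ± S.E.M., three independent experiments.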

[5] = tested on: SH-SY5Y; test: Protection against H2O2-induced oxidative stress in human SH-SY5Y cells assessed as reduction in MDA level preincubated for 6 hrs followed by H2O2 addition and measured after 24 hrs by thiobarbituric acid method; type: functional, cell-based
Outline: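 Cellular SOD activity (units) and MDA content (μmol/g) measured in SH-SY5Y after pretreatment (1, 10 μM) and 600 μM H₂O₂. Mean ± S.E.M. of three independent experiments.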

[6] = tested on: SH-SY5Y; test: Protection against H2O2-induced apoptosis in human SH-SY5Y cells assessed as decrease in cleaved caspase3 expression preincubated for 6 hrs followed by H2O2 addition and measured after 24 hrs by Western blot analysis; type: functional, cell-based
Outline: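 Western blot of Bax, Bcl-2 and cleaved caspase-3 in SH-SY5Y after pretreatment (1, 10 μM) and 600 μM H₂O₂. β-actin internal standard; Bax/Bcl-2 ratio from densitometry. Mean ± S.E.M., three independent experiments.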

[7] = tested on: Mus musculus; test: Anti-parkinson's activity in MPTP-induced C57Bl/6 mouse model of Parkinson's disease assessed as restoration of motor ability by measuring increase in time spent on rota-rod at 10 to 20 mg/kg, ig pretreated for 10 days followed by MPTP challenge measured 4 to 72 hrs post MPTP addition for 3 mins by rota rod test; type: functional, organism-based
Outline: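 MPTP-intoxicated mice given 1 orally at 10 or 20 mg/kg. Time retained on a rotating rod recorded 4, 24, 48 and 72 h after MPTP. Mean ± S.D., n = 6 mice/group.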

[8] = tested on: Mus musculus; test: Anti-parkinson's activity in MPTP-induced C57Bl/6 mouse model of Parkinson's disease assessed as reduction in MDA level in striatum administered intragastrically pretreated for 10 days followed by MPTP challenge measured 10 days post MPTP addition by thiobarbituric acid method; type: functional, organism-based
Outline: (§2)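 Striatum and SNpc from MPTP-treated mice dosed orally with 1 at 10 or 20 mg/kg. MDA level and SOD activity measured. Mean ± S.D., n = 6 mice/group.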

[9] = Half life in Sprague-Dawley rat at 5 mg/kg, iv by LC-MS/MS analysis; type: ADME, organism-based; details: in vivo
Outline: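 Male Sprague–Dawley rats dosed with 1 at 5 mg/kg i.v. (vehicle 5% DMSO, 2% F68, 93% saline) or 25 mg/kg p.o. (0.5% methylcellulose with 1% Tween 80). Orbital blood sampled at 0.083–24 h, 12 time points. Plasma PK parameters derived. Mean ± SD, n = 3.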

[10] = tested on: Mus musculus; test: Anti-parkinson's activity in MPTP-induced C57Bl/6 mouse model of Parkinson's disease assessed as decrease in ratio of Bax/Bcl2 expression in striatum at 10 to 20 mg/kg, ig pretreated for 10 days followed by MPTP challenge measured 10 days post MPTP addition by Western blot analysis; type: functional, organism-based
[11] = tested on: SH-SY5Y; test: Protection against H2O2-induced mitochondrial dysfunction in human SH-SY5Y cells assessed as increase in mitochondrial membrane potential at 1 to 10 uM preincubated for 6 hrs followed by H2O2 addition and measured after 24 hrs by Rh123 staining based inverted microscopic analysis; type: functional, cell-based
Outline: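 ΔΨm examined by inverted fluorescence microscopy and flow cytometry after pretreatment (1, 10 μM) and 600 μM H₂O₂. Reported as % of control. Mean ± S.E.M., three independent experiments.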

[12] = tested on: SH-SY5Y; test: Neuroprotection against H2O2-induced toxicity in human SH-SY5Y cells assessed as LDH release at 10 uM preincubated for 6 hrs followed by H2O2 addition and measured after 24 hrs (reference value: 339.93 +/- 3.66 U/L); type: functional
Outline: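 Cells pretreated with test agent (1 or 10 μM), then 600 μM H₂O₂; plasma membrane damage read as LDH leakage into medium (U/L). DMSO below 0.1% in all groups. Mean ± S.E.M. of three independent experiments.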

[13] = Volume of distribution at steady state in Sprague-Dawley rat at 25 mg/kg, po by LC-MS/MS analysis; type: ADME, organism-based; details: in vivo; outline: as §1
[14] = tested on: SH-SY5Y; test: Neuroprotection against H2O2-induced cell death in human SH-SY5Y cells assessed as cell viability at 1 uM preincubated for 6 hrs followed by H2O2 addition and measured after 24 hrs by MTT assay relative to control; type: functional; details: read-out: Activity
Outline: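 SH-SY5Y cells pretreated with 1 at 1 or 10 μM, then exposed to 600 μM H₂O₂. Viability by MTT, expressed as % of control. DMSO below 0.1%. Mean ± S.E.M. of three independent experiments.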

[15] = tested on: SH-SY5Y; test: Induction of mitochondrial dysfunction in non-stimulated human SH-SY5Y cells assessed as mitochondrial membrane potential at 10 uM measured after 6 hrs by Rh123 staining based flow cytometry (reference value: 97.6 %); type: cell-based
[16] = tested on: Mus musculus; test: Anti-parkinson's activity in MPTP-induced C57Bl/6 mouse model of Parkinson's disease assessed as increase in SOD activity in striatum administered intragastrically pretreated for 10 days followed by MPTP challenge measured 10 days post MPTP addition by xanthine oxidase method; type: functional, organism-based; outline: as §2
[17] = tested on: SH-SY5Y; test: Neuroprotection against H2O2-induced cell death in human SH-SY5Y cells preincubated for 6 hrs followed by H2O2 addition and measured after 24 hrs by MTT assay; type: functional, cell-based
Outline: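 Primary screen at 100 μM, then dose-response. SH-SY5Y cells pretreated, then exposed to 600 μM H₂O₂ (the level chosen from a 100–1000 μM, 24 h viability titration). EC₅₀ is the concentration giving 50% of maximal effect. N-acetyl-L-cysteine served as positive control. DMSO below 0.1%. Mean ± S.E.M. of three experiments.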

Q: Which Activity [1] does the source give for `COC(=O)[C@H](Cc1ccccc1)NC(=O)/C=C/c1ccc(O)c(O)c1` [N-CAFFEOYL-PHENYLALANINE METHYL ESTER] here?
A: 1.1%

Q: And the Activity [2]?
A: Active

Q: What about the bioavailability [3] of the same compound?
A: 15.2%

Q: And the Activity [4]?
A: Active

Q: And the Activity [5]?
A: Dose-dependent effect

Q: And the Activity [6]?
A: Dose-dependent effect

Q: And the Activity [7]?
A: Active

Q: What about the Activity [8] of the same compound?
A: Dose-dependent effect

Q: And the half-life [9]?
A: 51 min

Q: What about the Activity [10] of the same compound?
A: Active

Q: And the Activity [11]?
A: Active

Q: What about the Activity [12] of the same compound?
A: 180.66 U/L

Q: And the Vdss [13]?
A: 5.98 L/kg

Q: What about the viability at 1 µM [14] of the same compound?
A: 68.3%

Q: What about the Activity [15] of the same compound?
A: 98.1%

Q: What about the Activity [16] of the same compound?
A: Dose-dependent effect

Q: What about the EC50 [17] of the same compound?
A: 4.26 µM
